Active and inactive are the calls of the source. No cut-off for these calls is given here.
Key:
PC-3 [1] = assay: Cytotoxicity against human PC3 cells assessed as reduction in cell viability at 5 uM after 24 to 48 hrs by resazurin-based prestoblue assay; assay type: functional
Procedure, shortened: (§1)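 PC3 human prostate cancer cells (express LPA1 receptor) seeded at 5,000/well, cultured 24 and 48 h, then treated with LPE analogues at 5, 10, 25 or 50 μM for 24 or 48 h. Viability read with resazurin-based PrestoBlue reagent and expressed as % of untreated control (100%). Means ± SD of at least three independent experiments; P < 0.05 versus control.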

PC-3 [2] = assay: Cytotoxicity against human PC3 cells assessed as reduction in cell viability at 10 uM after 24 to 48 hrs by resazurin-based prestoblue assay; assay type: functional; procedure, shortened: as §1
PC-3 [3] = assay: Cytotoxicity against human PC3 cells assessed as reduction in cell viability at 50 uM after 24 to 48 hrs by resazurin-based prestoblue assay; assay type: functional; procedure, shortened: as §1
PC-3 [4] = assay: (§2) Cytotoxicity against human PC3 cells assessed as reduction in cell viability at 25 uM after 48 hrs by resazurin-based prestoblue assay; assay type: functional; procedure, shortened: as §1
PC-3 [5] = assay: (§3) Cytotoxicity against human PC3 cells assessed as reduction in cell viability at 50 uM after 48 hrs by resazurin-based prestoblue assay; assay type: functional; procedure, shortened: as §1
PC-3 [6] = assay: (§4) Cytotoxicity against human PC3 cells assessed as reduction in cell viability at 10 uM after 48 hrs by resazurin-based prestoblue assay; assay type: functional; procedure, shortened: as §1
[7] = as §2; assay type: functional, PC-3; procedure, shortened: as §1
[8] = as §3; assay type: functional, PC-3; procedure, shortened: as §1
[9] = as §4; assay type: functional, PC-3; procedure, shortened: as §1
[10] = Cytotoxicity against human PC3 cells assessed as reduction in cell viability at 10 uM after 24 hrs by resazurin-based prestoblue assay; assay type: functional, PC-3; procedure, shortened: as §1

SMILES	Activity (PC-3 [1])	Activity (PC-3 [2])	Activity (PC-3 [3])	Activity (PC-3 [4])	Activity (PC-3 [5])	Activity (PC-3 [6])	Activity [7] [%]	Activity [8] [%]	Activity [9] [%]	Activity [10] [%]
CCCCCCCC/C=C\CCCCCCCC(=O)OCC(COP(=O)(S)OCCN)OC (mixture of isomers)	inactive	inactive	inactive							
CCCCCCCCCCCCCCCCCC(=O)OCC(COP(=O)(O)OCCN)OC (racemic)	inactive	inactive		Active	Active	Active				
CCCCCCCCCCCCCCCC(=O)OCC(COP(=O)(O)OCCN)OC (racemic)	inactive						49.5	24.9	78.8	
CCCCCCCCCCCCCC(=O)OCC(COP(=O)(S)OCCN)OC (mixture of isomers)	inactive	inactive					59.8	43.8		
CCCCCCCCCCCCCCCCCC(=O)OCC(COP(=O)(S)OCCN)OC (mixture of isomers)	inactive	inactive	inactive							
CCCCCCCC/C=C\CCCCCCCC(=O)OCC(COP(=O)(O)OCCN)OC (mixture of isomers)	inactive	inactive		Active	Active	Active				
CCCCCCCCCCCCCCCC(=O)OCC(COP(=O)(S)OCCN)OC (configuration not stated)	inactive	inactive					79.1	70		
CCCCCCCCCCCCCC(=O)OCC(COP(=O)(O)OCCN)OC (racemic)							22.7	6.3	59.8	68.2

Reference: ChEMBL document CHEMBL3822448, “The chemical synthesis and preliminary biological studies of phosphodiester and phosphorothioate analogues of 2-methoxy-lysophosphatidylethanolamine” (2016)
